Shown are actives, neighbours in structure and some others; about 3% of the full set was active somewhere.
C2C12 statin = protects C2C12 myotubes from simvastatin toxicity; actives 0.78% (n = 330,000); rescue of ATP level, % at 7.49 µM; ATP luminescence, 48 h; scaled: DMSO 0, geranylgeraniol control 100;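 active means mean ATP rescue above about 67%, or every replicate alone reaching that limit, limit read from the data, passing the limit was not always enough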;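 further: myotubes were challenged with 10 µM simvastatin during compound exposure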
PGC1a acetyl inh = modulators of PGC1a acetylation. actives 0.17% (n = 350,000). U2OS PGC1a acetylation, AlphaScreen anti-acetyl-lysine; with virally co-expressed GCN5 acetyltransferase. inhibition, % at 15.6 µM;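 active means every replicate shows inhibition of at least 40%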;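 further: 0% = neutral control wells and 100% = positive control wells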
Cneo AK release = Cryptococcus neoformans lysis via adenylate kinase release; AID 651654; C. neoformans lysis, adenylate kinase release luminescence, 4 h; normalised: neutral wells 0, clomiphene wells 100; lysis activity, % at 15 µM; actives 0.2% (n = 360,000);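 active means mean lysis activity across replicates of at least 80%, whatever share of replicates individually reach that level; inactive means mean lysis activity below 80%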
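Assay system: C. neoformans cells. Amount: yeast cell density of 5 × 10^6 cells/mL. Technique: AK luminescence. Buffer or medium: YPD. Times: static 4 h at 37 °C with compound, 1 h detection. Dosing: single-point compound dose. Read-out: lysis from increased AK signal.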
rRNA inh HTS = inhibits bacterial ribosomal RNA function over humanized ribosomes; actives 1.6% (n = 350,000); E. coli WT GFP vs humanized-ribosome RFP mutants, fluorescence, 24 h; stronger effect = lower value; DMSO median 0, no signal -100; AID 720706; GFP signal change (wild-type ribosome), % (concentration not given with the values);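 active means significant combined selectivity score with lowered wild-type GFP, culture density cut under 30%, mutant RFP and density less affected; inactive means any of these conditions unmet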
SIRT5 block = blocks human SIRT5 desuccinylation of peptide; Q9NXA8; Purified SirT5, succinyl-peptide AMC, trypsin-coupled fluorescence; inhibition, % at 15 µM; actives 1.1% (n = 330,000); in the data active means inhibition above about 15%
Target sequence (Q9NXA8 whole entry, looked up): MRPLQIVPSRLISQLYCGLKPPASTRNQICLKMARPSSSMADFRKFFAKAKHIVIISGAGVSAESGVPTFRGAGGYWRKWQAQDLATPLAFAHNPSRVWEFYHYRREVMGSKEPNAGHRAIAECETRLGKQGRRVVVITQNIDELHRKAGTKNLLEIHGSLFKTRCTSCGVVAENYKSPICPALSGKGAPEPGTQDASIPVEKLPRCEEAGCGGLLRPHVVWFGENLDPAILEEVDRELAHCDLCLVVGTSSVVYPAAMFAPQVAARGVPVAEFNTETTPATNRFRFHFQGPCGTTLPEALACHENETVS
S100A4 MyoIIA = inhibitors of human S100A4 binding to myosin IIA peptide | S100A4/TAMRA-MyoIIA peptide fluorescence polarization | inhibition, % at 10.7 µM | actives 0.14% (n = 360,000) | AID 652163;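 active means mean inhibition of at least 70% across replicates, with every replicate also reaching that level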
Target sequence (P26447 whole entry, looked up): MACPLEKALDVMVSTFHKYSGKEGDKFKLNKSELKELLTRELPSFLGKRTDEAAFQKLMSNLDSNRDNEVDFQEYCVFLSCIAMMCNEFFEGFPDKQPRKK
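Material: S100A4 monomer (human). Medium: Calcium-containing HEPES buffer, pH 7.2. Probe or stimulus: labelled myosin peptide probe, 5 nM. Compound dosing: one concentration per compound. Timing: polarization read 5 min after assay mix addition, stable 5–60 min. Benchmarks: DMSO as neutral control, TFP as positive control.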
An asterisk follows results filed as active.

Screening COC(=O)COc1ccc(Cl)cc1C1Nc2ccccc2C(=O)N1c1ccc(OC)cc1 (centres undefined) returned C2C12 statin -7.9, PGC1a acetyl inh 0.0, Cneo AK release -0.5, rRNA inh HTS -25.3*, SIRT5 block -15.6 and S100A4 MyoIIA -1.1.
For O=S(=O)(c1ccccc1)N1CCCCN2[C@@H](CO)[C@H](c3ccc(C#CC4CCCC4)cc3)[C@@H]2C1 the results were C2C12 statin -10.2, PGC1a acetyl inh -6.4, Cneo AK release 10.7, rRNA inh HTS -1.5, SIRT5 block 6.5 and S100A4 MyoIIA -3.4.
Nc1ncnc2nc(SCc3ccccc3)[nH]c12 was read as C2C12 statin 98.8*, PGC1a acetyl inh -7.6 and Cneo AK release 0.8.
`COC(=O)C[C@H]1CC[C@H](NS(=O)(=O)c2ccccc2F)[C@H](CO)O1` gave C2C12 statin 1.0, PGC1a acetyl inh 3.9, Cneo AK release -14.0, rRNA inh HTS 0.5, SIRT5 block 0.9 and S100A4 MyoIIA 3.1.
`CCCn1c2ccccc2c2nnc(SCCN3CCOCC3)nc21` gave C2C12 statin -18.2, PGC1a acetyl inh -5.3, Cneo AK release -0.4, rRNA inh HTS -13.9, SIRT5 block 18.9* and S100A4 MyoIIA -2.7.
For CCC(=O)N(C)C[C@H]1Oc2cc(C#CC(C)(C)O)ccc2S(=O)(=O)N([C@H](C)CO)C[C@H]1C the results were C2C12 statin 12.6, PGC1a acetyl inh -0.8, Cneo AK release 1.1, rRNA inh HTS 2.3, SIRT5 block 11.3 and S100A4 MyoIIA 8.5.
Screening COc1cc(OC)c(OC)cc1CNc1cc(C)ccc1OC returned C2C12 statin 10.0, PGC1a acetyl inh 35.9, Cneo AK release 0.6, rRNA inh HTS -9.1, SIRT5 block -8.0 and S100A4 MyoIIA 0.2.
Cc1noc(C)c1NC(=O)Nc1ccc2c(c1)C(=O)N([C@@H](C)CO)C[C@@H](C)[C@@H](CN(C)Cc1ccc(C(F)(F)F)cc1)OCCCC[C@@H](C)O2 was read as PGC1a acetyl inh 2.7, Cneo AK release 1.4, rRNA inh HTS 1.9, SIRT5 block 12.6 and S100A4 MyoIIA -4.0.
CC(C)OC(=O)N(C)C[C@@H]1OCc2cn(nn2)CCCC(=O)N([C@@H](C)CO)C[C@@H]1C was read as C2C12 statin -6.9, PGC1a acetyl inh -2.0, Cneo AK release 5.8, rRNA inh HTS -0.2, SIRT5 block 15.7* and S100A4 MyoIIA -1.3.
`O=C(c1cnccn1)N1CC(=O)N2[C@@H](CO)[C@H](c3ccc(C#CC4CC4)cc3)[C@@H]2C1` gave PGC1a acetyl inh -3.8, rRNA inh HTS 2.5, SIRT5 block 23.1* and S100A4 MyoIIA 17.5.
For Cc1cc(O)cc(O)c1-c1onc(C(F)(F)F)c1-c1cscn1 the results were PGC1a acetyl inh 2.0 and Cneo AK release 0.3.
Screening O=C(O)CN1C(=O)/C(=C2\SC(=S)N(C(Cc3ccccc3)C(=O)O)C2=O)c2ccccc21 (centres undefined) returned C2C12 statin 10.5, PGC1a acetyl inh 5.1, Cneo AK release -1.9, rRNA inh HTS 2.3, SIRT5 block 16.8* and S100A4 MyoIIA 5.3.
For CN1CC(=O)N(CC(=O)N2N=C(c3ccc(Cl)cc3)CC2c2ccco2)C1=O (centres undefined) the results were C2C12 statin -1.6, Cneo AK release -0.6, rRNA inh HTS 10.4, SIRT5 block 0.8 and S100A4 MyoIIA 1.9.
For OCCN(Cc1ccccc1)CC1CCCCC1 the results were C2C12 statin -2.9, PGC1a acetyl inh 56.6* and Cneo AK release -0.9.
Cc1ccc(S(=O)(=O)N(CC(=O)NCc2ccco2)Cc2ccccc2F)cc1 was read as C2C12 statin 66.7*, PGC1a acetyl inh -0.6 and Cneo AK release 0.0.
`Cc1nc2c(C#N)c[nH]n2c(=O)c1CCO` gave C2C12 statin -8.1, PGC1a acetyl inh 4.5, Cneo AK release 10.2, rRNA inh HTS 9.8, SIRT5 block -1.9 and S100A4 MyoIIA -3.3.
Screening O=C(CCCSc1ccccc1)Nc1nc(-c2ccccn2)cs1 returned C2C12 statin 4.3, PGC1a acetyl inh -9.7 and Cneo AK release 27.3.
Screening C[C@H](CO)N1C[C@H](C)[C@H](CN(C)S(=O)(=O)c2cccs2)Oc2ccc(NC(=O)Nc3cccc4ccccc34)cc2CC1=O returned C2C12 statin 18.4, PGC1a acetyl inh -12.3, Cneo AK release -0.6 and rRNA inh HTS 2.7.
Screening COc1cccc(/C=C/C(=O)OCC(=O)N2c3ccccc3CC2C)c1 (centres undefined) returned C2C12 statin -7.2, PGC1a acetyl inh 6.7, Cneo AK release -1.1, rRNA inh HTS -18.2* and S100A4 MyoIIA 8.0.
For Cc1noc(C)c1NC(=O)N(C)C[C@H]1Oc2c(NC(=O)Nc3ccc(C(F)(F)F)cc3)cccc2C(=O)N([C@@H](C)CO)C[C@H]1C the results were C2C12 statin -21.6, PGC1a acetyl inh 5.3, Cneo AK release 0.2, rRNA inh HTS -3.0, SIRT5 block 0.4 and S100A4 MyoIIA 21.8.
Screening COc1ccc(S(=O)(=O)N2CCCCC2)cc1NC(=O)c1cccnc1SC returned PGC1a acetyl inh -10.0, rRNA inh HTS 5.1, SIRT5 block -8.4 and S100A4 MyoIIA -2.9.
Screening O=C(CSc1nnnn1-c1ccccc1)CSc1nnnn1-c1ccccc1 returned C2C12 statin 10.7, PGC1a acetyl inh 12.9, Cneo AK release 0.2, rRNA inh HTS -28.4*, SIRT5 block 2.6 and S100A4 MyoIIA 16.7.
Screening CC(C)Cn1c(=O)c(C(=O)Nc2ccncc2)c(O)c2ccccc21 returned C2C12 statin -55.7, PGC1a acetyl inh 5.7, Cneo AK release -2.1, rRNA inh HTS -26.1*, SIRT5 block -2.7 and S100A4 MyoIIA -0.9.
Screening Cc1ccc(Nc2c(-c3ccc(N4CCOCC4)cc3)nc3ncccn23)c(C)c1 returned C2C12 statin 2.4, PGC1a acetyl inh 0.4, Cneo AK release 0.8, rRNA inh HTS -0.9 and S100A4 MyoIIA -1.9.
`CCCNC(=O)N1[C@H](CN(C)C(C)=O)[C@H](c2ccc(C3=CCCC3)cc2)[C@@H]1CO` gave C2C12 statin 3.6, PGC1a acetyl inh 9.3, Cneo AK release 20.4, rRNA inh HTS -0.2, SIRT5 block 9.6 and S100A4 MyoIIA -11.9.
